According to ChEMBL document CHEMBL4325922, “Restoring Let-7 microRNA Biogenesis Using a Small-Molecule Inhibitor of the Protein-RNA Interaction” (ACS Med Chem Lett, 2018):
Active and inactive are the calls of the source. No cut-off for these calls is given here.

What was measured:
[1] = molecular target: T1, Protein lin-28 homolog A/B (Homo sapiens) (UniProt Q6ZN17+Q9H9Z2); test: Inhibition of Lin28a/Lin28b in human JAR cells assessed as increase in mature let-7g level after 20 hrs by TRIzol dye based qRT-PCR analysis; type: cell-based
Procedure, shortened: (§1)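 JAR cells (express Lin28a and Lin28b) exposed to compound for 20 h; miRNA levels quantified with U6 snRNA as endogenous control; three or more biological replicates, standard deviation, paired two-tailed t test.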

[2] = molecular target: T1, Protein lin-28 homolog A/B (Homo sapiens); test: Inhibition of Lin28a/Lin28b in human paclitaxel-resistant JAR cells assessed as potentiation of paclitaxel induced cytotoxicity at 10 uM pretreated for 30 hrs followed by paclitaxel addition and measured after 72 hrs by WTS assay
Procedure, shortened: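 Paclitaxel-resistant JAR persister cells, enriched by cytotoxic paclitaxel exposure and regrowth without drug. Cells pretreated 30 h with compound, then given paclitaxel for 72 h without compound; WST viability used to derive the paclitaxel IC50.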

[3] = system: JAR; test: Increase in mature let-7i level in Lin28a/b knockdown human JAR cells at 10 uM after 20 hrs by qRT-PCR analysis; type: functional, cell-based
Procedure, shortened: (§2)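 Lin28 knocked-down JAR cells treated for 20 h; let-7 levels measured against U6 snRNA endogenous control; 2 biological replicates.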

[4] = molecular target: T2, Protein lin-28 homolog A (Homo sapiens) (UniProt Q9H9Z2); test: Inhibition of Cy5-preE-let-7a-1 binding to recombinant human N-terminal His6-tagged Lin28a expressed in Escherichia coli Rosetta2 (DE3) pLysS measured after 30 to 60 mins by electrophoretic mobility shift assay
T2 sequence (whole entry): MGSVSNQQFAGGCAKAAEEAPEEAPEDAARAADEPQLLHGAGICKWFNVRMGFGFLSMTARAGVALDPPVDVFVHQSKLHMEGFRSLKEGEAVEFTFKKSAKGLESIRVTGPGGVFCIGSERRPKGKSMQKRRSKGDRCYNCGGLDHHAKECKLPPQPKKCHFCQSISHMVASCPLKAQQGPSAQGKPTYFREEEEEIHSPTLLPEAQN

[5] = molecular target: T1, Protein lin-28 homolog A/B (Homo sapiens); test: Inhibition of Lin28a/Lin28b in human MCF7 cells assessed as reduction in IMP1 expression at 10 uM after 24 hrs by Western blot analysis; type: cell-based
[6] = system: PA-1; test: Increase in mature let-7d level in Lin28a CRISPR-Cas9 knockout human PA1 cells at 10 uM after 20 hrs by qRT-PCR analysis; type: functional, cell-based
Procedure, shortened: (§3)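 PA-1 cells with Lin28a fully knocked out by CRISPR/Cas9 editing (clonal lines) treated for 20 h; let-7 levels normalized to U6 snRNA; 2 technical replicates.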

[7] = molecular target: T2, Protein lin-28 homolog A (Homo sapiens); test: Inhibition of PreE-let-7a-1-BHQ2 binding to recombinant human N-terminal His6-tagged/Cy3-labelled Lin28a expressed in Escherichia coli Rosetta2 (DE3) pLysS measured after 30 to 60 mins by FRET assay
[8] = molecular target: T1, Protein lin-28 homolog A/B (Homo sapiens); test: Inhibition of Lin28a/Lin28b in human JAR cells assessed as reduction in IMP1 expression at 5 to 10 uM after 24 hrs by Western blot analysis; type: cell-based
Procedure, shortened: (§4)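 Endogenous let-7 target proteins (HMGA2, IMP1, Ras, Lin28a) detected by Western blot in JAR or PA-1 cells after 24 h compound treatment.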

[9] = system: JAR; test: Increase in mature let-7g level in Lin28a/b knockdown human JAR cells at 10 uM after 20 hrs by qRT-PCR analysis; type: functional, cell-based; procedure, shortened: as §2
[10] = molecular target: T3, Protein lin-28 homolog B (Homo sapiens) (UniProt Q6ZN17); test: Inhibition of biotinylated-preE-let-7g binding to Lin28b in human JAR cells by pull down assay; type: cell-based
T3 sequence (whole entry): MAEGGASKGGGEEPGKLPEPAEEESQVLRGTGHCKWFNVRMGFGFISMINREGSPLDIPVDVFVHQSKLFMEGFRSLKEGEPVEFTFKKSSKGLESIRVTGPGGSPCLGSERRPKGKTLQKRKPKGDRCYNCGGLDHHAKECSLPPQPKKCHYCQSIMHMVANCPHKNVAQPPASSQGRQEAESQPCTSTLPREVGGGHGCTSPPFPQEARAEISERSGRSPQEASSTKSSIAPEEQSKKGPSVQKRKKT
Procedure, shortened: (§5)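 5′-Biotinylated preE-let-7g is immobilized on streptavidin beads and incubated with proteome from JAR human choriocarcinoma cells, which express Lin28a and Lin28b. Test compound is present during binding, and target engagement is judged by the proteins pulled down.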

[11] = molecular target: T2, Protein lin-28 homolog A (Homo sapiens); test: Inhibition of Lin28a in human PA1 cells assessed as increase in mature let-7i level at 10 uM after 20 hrs by TRIzol dye based qRT-PCR analysis; type: cell-based
Procedure, shortened: (§6)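 PA-1 ovarian teratocarcinoma cells (express Lin28a) treated for 20 h; let-7 quantified relative to U6 snRNA; 4 biological replicates, standard deviation, paired two-tailed t test.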

[12] = system: JAR; test: Effect on miR-98 level in human JAR cells at 5 to 10 uM after 20 hrs by TRIzol dye based qRT-PCR analysis; type: functional, cell-based; procedure, shortened: as §1
[13] = system: C2C12; test: Cytotoxicity against mouse C2C12 cells at 10 uM after 24 hrs by WST assay; type: cell-based; settings: c2c12, 24 h
[14] = system: PA-1; test: Increase in mature let-7g level in Lin28a CRISPR-Cas9 knockout human PA1 cells at 10 uM after 20 hrs by qRT-PCR analysis; type: functional, cell-based; procedure, shortened: as §3
[15] = system: JAR; test: Inhibition of sphere formation in human JAR cells at 10 uM after 24 hrs by bright-field microscopic analysis; type: functional, cell-based
Procedure, shortened: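 JAR cells are pretreated with compound for 24 h, then dissociated to single cells. Equal numbers of viable cells are grown for 12 days in sphere-forming media. The degree of sphere formation is assessed under a microscope.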

[16] = molecular target: T1, Protein lin-28 homolog A/B (Homo sapiens); test: Inhibition of Lin28a/Lin28b in human JAR cells assessed as increase in mature let-7i level after 20 hrs by TRIzol dye based qRT-PCR analysis; type: cell-based; procedure, shortened: as §1
[17] = molecular target: T2, Protein lin-28 homolog A (Homo sapiens); test: Inhibition of Lin28a in human PA1 cells assessed as increase in mature let-7g level at 10 uM after 20 hrs by TRIzol dye based qRT-PCR analysis; type: cell-based; procedure, shortened: as §6
[18] = molecular target: T4, Protein lin-28 homolog A (Homo sapiens, UniProt Q9H9Z2); test: Inhibition of Cy5-preE-let-7g binding to recombinant human N-terminal His6-tagged Lin28a expressed in Escherichia coli Rosetta2 (DE3) pLysS measured after 30 to 60 mins by electrophoretic mobility shift assay
T4 sequence (Q9H9Z2 whole entry): T2 sequence (whole entry)

[19] = molecular target: T1, Protein lin-28 homolog A/B (Homo sapiens); test: Inhibition of Lin28a/Lin28b in human MCF7 cells assessed as reduction in Ras expression at 10 uM after 24 hrs by Western blot analysis; type: cell-based
[20] = molecular target: Heterogeneous nuclear ribonucleoprotein A1 (Homo sapiens) (UniProt P09651); test: Inhibition of biotinylated-preE-let-7g binding to hnRNPA1 in human JAR cells by pull down assay; type: cell-based; procedure, shortened: as §5
[21] = molecular target: T2, Protein lin-28 homolog A (Homo sapiens); test: Inhibition of biotinylated-preE-let-7g binding to Lin28a in human JAR cells by pull down assay; type: cell-based; procedure, shortened: as §5
[22] = system: JAR; test: Cytotoxicity against human JAR cells after 24 hrs by WST assay; type: functional, cell-based
[23] = molecular target: T2, Protein lin-28 homolog A (Homo sapiens); test: Inhibition of Lin28a in human PA1 cells assessed as reduction in Ras expression at 10 uM after 24 hrs by Western blot analysis; type: cell-based; procedure, shortened: as §4

Heterogeneous nuclear ribonucleoprotein A1 (Homo sapiens), sequence (P09651 whole entry): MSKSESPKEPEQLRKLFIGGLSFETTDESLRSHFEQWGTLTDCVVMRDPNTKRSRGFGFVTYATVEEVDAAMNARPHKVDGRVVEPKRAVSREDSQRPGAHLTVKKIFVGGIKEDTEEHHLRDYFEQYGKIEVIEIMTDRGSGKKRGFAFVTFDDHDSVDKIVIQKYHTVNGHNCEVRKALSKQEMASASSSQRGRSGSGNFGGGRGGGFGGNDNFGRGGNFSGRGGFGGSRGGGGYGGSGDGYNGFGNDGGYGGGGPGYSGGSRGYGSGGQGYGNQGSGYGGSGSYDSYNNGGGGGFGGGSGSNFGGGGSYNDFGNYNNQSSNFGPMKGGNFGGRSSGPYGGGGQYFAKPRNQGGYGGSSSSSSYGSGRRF

Compound: NC(=O)c1c(Nc2ccc(Cl)cc2Cl)[nH]c2c(Cl)ccc(Cl)c2c1=O
- inhibition [1]: Dose-dependent effect
- inhibition [2]: Active
- Activity [3]: inactive
- inhibition [4]: Active
- inhibition [5]: inactive
- Activity [6]: inactive
- inhibition [7]: Dose-dependent effect
- inhibition [8]: Active
- Activity [9]: inactive
- inhibition [10]: Dose-dependent effect
- inhibition [11]: Active
- Activity [12]: inactive
- Activity [13]: Toxic
- Activity [14]: inactive
- inhibition [15]: Active
- inhibition [16]: Dose-dependent effect
- inhibition [17]: Active
- IC50 [18]: 4.8 µM
- inhibition [19]: inactive
- inhibition [20]: inactive
- inhibition [21]: Dose-dependent effect
- Activity [22]: Active
- inhibition [23]: Active
